pIC50: −log10 of the molar value. Calls of active or inactive are those of the source. The rule behind the calls is not given here.
Tests used:
[1] = biological target: T1, Serine/threonine-protein kinase Aurora (Homo sapiens, UniProt Q96GD4+Q9UQB9+O14965); test: Inhibition of AURA/AURB/AURC in human HeLa cells lysate pre incubated for 15 mins followed by ATP acyl phosphate probe addition and measured after 10 mins by LC-MS/MS analysis; format: subcellular
Summary of the method: (§1)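 KiNativ-type profiling in HeLa lysate (5 mg/mL total protein). Lysate preincubated 15 min with inhibitor at 50, 10, 2, 0.8 or 0 μM, then ATP or ADP acylphosphate probe added (5 μM final) for 10 min. Reaction stopped with urea and analysed by targeted MS, using up to four fragment ions per kinase peptide-probe conjugate. % inhibition calculated against untreated lysate. Duplicate reactions.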

[2] = biological target: Ribosomal protein S6 kinase alpha-5 (Homo sapiens, UniProt O75582); test: Inhibition of MSK1 in human HeLa cells lysate pre incubated for 15 mins followed by ATP acyl phosphate probe addition and measured after 10 mins by LC-MS/MS analysis; format: subcellular
[3] = biological target: Serine-protein kinase ATM (Homo sapiens, UniProt Q13315); test: Inhibition of ATM in human HeLa cells lysate pre incubated for 15 mins followed by ADP acyl phosphate probe addition and measured after 10 mins by LC-MS/MS analysis; format: subcellular; summary of the method: as §1
[4] = biological target: Calcium/calmodulin-dependent protein kinase type II subunit gamma (Homo sapiens, UniProt Q13555); test: Inhibition of CAMK2g in human HeLa cells lysate pre incubated for 15 mins followed by ADP acyl phosphate probe addition and measured after 10 mins by LC-MS/MS analysis; format: subcellular; summary of the method: as §1
[5] = biological target: Cyclin-dependent kinase 2 (Homo sapiens, UniProt P24941); test: Inhibition of CDK2 K2 site in human HeLa cells lysate pre incubated for 15 mins followed by ADP acyl phosphate probe addition and measured after 10 mins by LC-MS/MS analysis; format: subcellular
Summary of the method: (§2)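 KiNativ profiling in HeLa lysate (5 mg/mL total protein). Lysate incubated 15 min with inhibitor at 50, 10, 2, 0.8 or 0 μM. ATP or ADP acylphosphate probe then added (5 μM final) and reacted 10 min. Reaction stopped with urea and analysed by targeted MS, using up to four fragment ions per kinase peptide-probe conjugate. % inhibition taken against untreated lysate. Run in duplicate.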

[6] = biological target: Serine/threonine-protein kinase/endoribonuclease IRE1 (Homo sapiens, UniProt O75460); test: Inhibition of IRE1 in human HeLa cells lysate pre incubated for 15 mins followed by ADP acyl phosphate probe addition and measured after 10 mins by LC-MS/MS analysis; format: subcellular
[7] = biological target: Serine/threonine-protein kinase MARK1 (Homo sapiens, UniProt Q9P0L2); test: Inhibition of MARK1 in human HeLa cells lysate pre incubated for 15 mins followed by ADP acyl phosphate probe addition and measured after 10 mins by LC-MS/MS analysis; format: subcellular
[8] = biological target: T2, Phosphatidylinositol 4-kinase beta (Homo sapiens, UniProt Q9UBF8); test: Inhibition of PIK4CB in human HeLa cells lysate at 10 uM pre incubated for 15 mins followed by ADP acyl phosphate probe addition and measured after 10 mins by LC-MS/MS analysis relative to control; format: subcellular; details: time 25.0 min
[9] = biological target: Mitogen-activated protein kinase 3 (Homo sapiens, UniProt P27361); test: Inhibition of ERK1 in human HeLa cells lysate at 2 uM pre incubated for 15 mins followed by ADP acyl phosphate probe addition and measured after 10 mins by LC-MS/MS analysis relative to control; format: subcellular; details: time 25.0 min
[10] = biological target: Cyclin-dependent kinase 8/19 (Homo sapiens, UniProt P49336+Q9BWU1); test: Inhibition of CDK8/CDK11 in human HeLa cells lysate at 50 uM pre incubated for 15 mins followed by ATP acyl phosphate probe addition and measured after 10 mins by LC-MS/MS analysis relative to control; format: subcellular; details: time 25.0 min; summary of the method: as §2
[11] = biological target: MAP/microtubule affinity-regulating kinase 3 (Homo sapiens, UniProt P27448); test: Inhibition of MARK3 in human HeLa cells lysate at 50 uM pre incubated for 15 mins followed by ATP acyl phosphate probe addition and measured after 10 mins by LC-MS/MS analysis relative to control; format: subcellular; details: time 25.0 min
[12] = biological target: T2, Phosphatidylinositol 4-kinase beta; test: Inhibition of PIK4CB in human HeLa cells lysate at 10 uM pre incubated for 15 mins followed by ATP acyl phosphate probe addition and measured after 10 mins by LC-MS/MS analysis relative to control; format: subcellular; details: time 25.0 min
[13] = biological target: T1, Serine/threonine-protein kinase Aurora; test: Inhibition of AurA/AurB/AurC in human HeLa cells lysate at 10 uM pre incubated for 15 mins followed by ATP acyl phosphate probe addition and measured after 10 mins by LC-MS/MS analysis relative to control; format: subcellular; details: time 25.0 min; summary of the method: as §1
[14] = biological target: Mitogen-activated protein kinase kinase kinase 5 (Homo sapiens) (UniProt Q99683); test: Inhibition of MAP3K5 in human HeLa cells lysate at 10 uM pre incubated for 15 mins followed by ATP acyl phosphate probe addition and measured after 10 mins by LC-MS/MS analysis relative to control; format: subcellular; details: time 25.0 min
[15] = biological target: Glycogen synthase kinase-3 beta (Homo sapiens, UniProt P49841); test: Inhibition of GSK3B isoform 2 in human HeLa cells lysate at 2 uM pre incubated for 15 mins followed by ATP acyl phosphate probe addition and measured after 10 mins by LC-MS/MS analysis relative to control; format: subcellular; details: time 25.0 min
[16] = biological target: T3, Scaffold protein ILK (Homo sapiens) (UniProt Q13418); test: Inhibition of ILK in human HeLa cells lysate at 2 uM pre incubated for 15 mins followed by ATP acyl phosphate probe addition and measured after 10 mins by LC-MS/MS analysis relative to control; format: subcellular; details: time 25.0 min
T3 sequence (whole entry): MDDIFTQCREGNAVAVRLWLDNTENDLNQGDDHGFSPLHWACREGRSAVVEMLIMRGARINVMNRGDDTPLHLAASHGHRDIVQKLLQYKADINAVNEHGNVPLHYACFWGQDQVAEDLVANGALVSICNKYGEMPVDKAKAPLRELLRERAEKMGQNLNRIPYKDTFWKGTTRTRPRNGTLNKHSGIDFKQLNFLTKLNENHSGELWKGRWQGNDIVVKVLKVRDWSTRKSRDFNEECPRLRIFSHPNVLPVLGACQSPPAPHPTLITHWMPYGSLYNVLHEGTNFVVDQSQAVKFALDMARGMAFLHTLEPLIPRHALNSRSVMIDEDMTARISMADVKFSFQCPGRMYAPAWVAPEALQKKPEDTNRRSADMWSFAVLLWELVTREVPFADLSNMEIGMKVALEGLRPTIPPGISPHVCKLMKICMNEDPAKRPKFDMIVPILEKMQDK

[17] = biological target: Mitogen-activated protein kinase; ERK1/ERK2 (Homo sapiens) (UniProt P27361+P28482); test: Inhibition of ERK1/2 in human HeLa cells assessed as reduction in EGF-induced ERK1/2 phosphorylation level at T202/Y204 residue at 1 to 5 uM pre incubated for 1 hr followed by EGF stimulation and measured after 17 mins by Western blot analysis; format: cell-based; details: dose 1-5 µM, time 77.0 min
[18] = AUCinfinity in Sprague-Dawley rat at 2 mg/kg, po measured up to 8 hrs by LC-MS/MS analysis; format: ADME, organism-based; details: in vivo
Summary of the method: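 Sprague-Dawley rats given one intravenous dose or one oral dose of 2 mg/kg. Plasma drug concentrations were followed over time, with samples taken out to 8 hr after dosing. PK parameters (clearance, volume of distribution, half-life, oral bioavailability, Cmax) were calculated from these concentration–time data.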

T2 sequence (Q9UBF8 2-816 limits assumed): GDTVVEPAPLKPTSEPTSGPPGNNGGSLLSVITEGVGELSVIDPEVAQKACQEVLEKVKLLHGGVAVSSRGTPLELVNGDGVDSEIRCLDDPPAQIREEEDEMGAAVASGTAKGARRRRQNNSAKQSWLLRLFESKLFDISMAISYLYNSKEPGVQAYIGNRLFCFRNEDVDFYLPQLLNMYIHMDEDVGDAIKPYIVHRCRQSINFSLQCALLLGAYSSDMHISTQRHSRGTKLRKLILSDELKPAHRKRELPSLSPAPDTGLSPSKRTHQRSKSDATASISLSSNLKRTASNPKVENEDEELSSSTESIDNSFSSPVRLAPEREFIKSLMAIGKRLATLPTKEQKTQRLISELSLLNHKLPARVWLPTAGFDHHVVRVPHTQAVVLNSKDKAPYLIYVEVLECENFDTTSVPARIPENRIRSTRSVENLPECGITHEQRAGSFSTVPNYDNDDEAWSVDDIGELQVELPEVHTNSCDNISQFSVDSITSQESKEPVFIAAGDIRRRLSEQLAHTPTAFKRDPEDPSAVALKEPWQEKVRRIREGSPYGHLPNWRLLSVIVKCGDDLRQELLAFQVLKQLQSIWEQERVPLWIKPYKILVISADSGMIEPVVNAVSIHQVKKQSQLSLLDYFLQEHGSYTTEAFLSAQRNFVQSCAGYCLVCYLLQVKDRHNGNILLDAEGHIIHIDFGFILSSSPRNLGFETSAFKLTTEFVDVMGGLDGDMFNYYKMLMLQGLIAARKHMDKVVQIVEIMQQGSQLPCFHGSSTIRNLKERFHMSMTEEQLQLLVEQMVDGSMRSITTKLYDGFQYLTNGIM
Sequence of Ribosomal protein S6 kinase alpha-5 (O75582 whole entry): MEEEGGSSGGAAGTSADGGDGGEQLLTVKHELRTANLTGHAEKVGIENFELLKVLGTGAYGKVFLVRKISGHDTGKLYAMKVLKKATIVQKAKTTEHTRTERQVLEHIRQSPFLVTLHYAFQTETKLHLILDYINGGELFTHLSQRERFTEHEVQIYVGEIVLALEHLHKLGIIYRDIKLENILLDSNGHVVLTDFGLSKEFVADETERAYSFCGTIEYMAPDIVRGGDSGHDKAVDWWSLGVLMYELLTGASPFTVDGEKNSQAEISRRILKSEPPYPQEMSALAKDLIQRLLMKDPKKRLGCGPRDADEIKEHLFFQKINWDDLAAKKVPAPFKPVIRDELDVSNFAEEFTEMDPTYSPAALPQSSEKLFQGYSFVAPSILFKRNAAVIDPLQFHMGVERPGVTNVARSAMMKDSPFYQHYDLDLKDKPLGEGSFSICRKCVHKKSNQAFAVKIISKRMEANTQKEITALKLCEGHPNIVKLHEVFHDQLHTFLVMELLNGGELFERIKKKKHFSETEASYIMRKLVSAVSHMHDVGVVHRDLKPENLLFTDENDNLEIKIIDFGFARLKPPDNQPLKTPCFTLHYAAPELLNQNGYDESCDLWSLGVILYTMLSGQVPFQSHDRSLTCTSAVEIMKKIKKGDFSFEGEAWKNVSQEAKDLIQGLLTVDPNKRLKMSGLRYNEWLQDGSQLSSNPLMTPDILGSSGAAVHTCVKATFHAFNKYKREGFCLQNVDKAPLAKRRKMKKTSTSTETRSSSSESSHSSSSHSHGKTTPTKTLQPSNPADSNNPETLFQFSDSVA
T1 sequence (O14965 whole entry, looked up, the tested form may be a part): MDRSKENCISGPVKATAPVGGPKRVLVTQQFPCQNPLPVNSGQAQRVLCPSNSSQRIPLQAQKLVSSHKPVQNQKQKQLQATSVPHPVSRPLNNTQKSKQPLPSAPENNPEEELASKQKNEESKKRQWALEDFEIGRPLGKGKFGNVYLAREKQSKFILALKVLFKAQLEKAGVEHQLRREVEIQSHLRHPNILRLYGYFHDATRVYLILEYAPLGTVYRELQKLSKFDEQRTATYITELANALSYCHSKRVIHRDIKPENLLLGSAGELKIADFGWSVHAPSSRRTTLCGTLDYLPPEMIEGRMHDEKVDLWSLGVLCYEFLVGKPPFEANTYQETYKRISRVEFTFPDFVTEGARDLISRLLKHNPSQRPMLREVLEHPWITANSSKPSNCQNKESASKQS
T1 sequence (Q96GD4 whole entry, looked up, the tested form may be a part): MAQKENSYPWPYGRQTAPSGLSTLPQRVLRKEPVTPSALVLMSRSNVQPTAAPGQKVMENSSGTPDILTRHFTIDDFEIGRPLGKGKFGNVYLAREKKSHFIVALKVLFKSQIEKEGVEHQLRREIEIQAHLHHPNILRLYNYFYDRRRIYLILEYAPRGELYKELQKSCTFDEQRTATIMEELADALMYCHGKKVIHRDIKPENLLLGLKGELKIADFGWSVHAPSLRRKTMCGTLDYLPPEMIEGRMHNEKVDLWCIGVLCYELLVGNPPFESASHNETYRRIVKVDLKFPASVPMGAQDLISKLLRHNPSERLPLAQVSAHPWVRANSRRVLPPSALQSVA
T1 sequence (Q9UQB9 whole entry, looked up, the tested form may be a part): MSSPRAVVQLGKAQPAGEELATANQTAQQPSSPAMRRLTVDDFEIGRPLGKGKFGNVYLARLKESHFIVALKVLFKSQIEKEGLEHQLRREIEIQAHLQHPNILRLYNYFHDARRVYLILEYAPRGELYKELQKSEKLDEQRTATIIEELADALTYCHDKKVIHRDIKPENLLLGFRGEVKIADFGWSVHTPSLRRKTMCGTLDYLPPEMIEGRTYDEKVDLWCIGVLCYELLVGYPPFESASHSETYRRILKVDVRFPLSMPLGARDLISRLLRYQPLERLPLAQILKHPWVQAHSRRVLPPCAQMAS
Sequence of Serine/threonine-protein kinase/endoribonuclease IRE1 (O75460 whole entry): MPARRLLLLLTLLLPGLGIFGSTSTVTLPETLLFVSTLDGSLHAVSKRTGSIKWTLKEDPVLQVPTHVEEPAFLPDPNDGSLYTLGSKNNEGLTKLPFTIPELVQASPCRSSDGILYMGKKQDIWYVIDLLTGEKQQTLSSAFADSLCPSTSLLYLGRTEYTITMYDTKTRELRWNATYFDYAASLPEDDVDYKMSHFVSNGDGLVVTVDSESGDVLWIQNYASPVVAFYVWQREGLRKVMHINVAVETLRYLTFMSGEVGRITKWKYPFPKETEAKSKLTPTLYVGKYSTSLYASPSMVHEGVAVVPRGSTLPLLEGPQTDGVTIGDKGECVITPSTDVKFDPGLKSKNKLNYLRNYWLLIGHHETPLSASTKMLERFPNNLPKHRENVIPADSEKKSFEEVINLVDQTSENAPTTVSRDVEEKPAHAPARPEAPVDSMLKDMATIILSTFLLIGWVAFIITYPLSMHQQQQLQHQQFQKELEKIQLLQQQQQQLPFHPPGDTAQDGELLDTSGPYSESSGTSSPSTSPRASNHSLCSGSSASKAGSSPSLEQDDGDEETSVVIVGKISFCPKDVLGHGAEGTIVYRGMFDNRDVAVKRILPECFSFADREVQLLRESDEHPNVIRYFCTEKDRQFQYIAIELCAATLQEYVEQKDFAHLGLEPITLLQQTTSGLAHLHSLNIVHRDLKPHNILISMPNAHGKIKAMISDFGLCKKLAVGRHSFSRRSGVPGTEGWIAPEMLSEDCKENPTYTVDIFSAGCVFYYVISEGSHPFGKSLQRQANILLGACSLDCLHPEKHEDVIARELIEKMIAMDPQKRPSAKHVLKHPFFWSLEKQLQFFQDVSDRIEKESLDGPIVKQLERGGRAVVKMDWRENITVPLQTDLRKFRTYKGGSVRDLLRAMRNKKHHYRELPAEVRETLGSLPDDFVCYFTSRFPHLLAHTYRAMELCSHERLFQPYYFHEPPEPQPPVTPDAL
Sequence of Mitogen-activated protein kinase kinase kinase 5 (Homo sapiens) (Q99683 whole entry, canonical isoform): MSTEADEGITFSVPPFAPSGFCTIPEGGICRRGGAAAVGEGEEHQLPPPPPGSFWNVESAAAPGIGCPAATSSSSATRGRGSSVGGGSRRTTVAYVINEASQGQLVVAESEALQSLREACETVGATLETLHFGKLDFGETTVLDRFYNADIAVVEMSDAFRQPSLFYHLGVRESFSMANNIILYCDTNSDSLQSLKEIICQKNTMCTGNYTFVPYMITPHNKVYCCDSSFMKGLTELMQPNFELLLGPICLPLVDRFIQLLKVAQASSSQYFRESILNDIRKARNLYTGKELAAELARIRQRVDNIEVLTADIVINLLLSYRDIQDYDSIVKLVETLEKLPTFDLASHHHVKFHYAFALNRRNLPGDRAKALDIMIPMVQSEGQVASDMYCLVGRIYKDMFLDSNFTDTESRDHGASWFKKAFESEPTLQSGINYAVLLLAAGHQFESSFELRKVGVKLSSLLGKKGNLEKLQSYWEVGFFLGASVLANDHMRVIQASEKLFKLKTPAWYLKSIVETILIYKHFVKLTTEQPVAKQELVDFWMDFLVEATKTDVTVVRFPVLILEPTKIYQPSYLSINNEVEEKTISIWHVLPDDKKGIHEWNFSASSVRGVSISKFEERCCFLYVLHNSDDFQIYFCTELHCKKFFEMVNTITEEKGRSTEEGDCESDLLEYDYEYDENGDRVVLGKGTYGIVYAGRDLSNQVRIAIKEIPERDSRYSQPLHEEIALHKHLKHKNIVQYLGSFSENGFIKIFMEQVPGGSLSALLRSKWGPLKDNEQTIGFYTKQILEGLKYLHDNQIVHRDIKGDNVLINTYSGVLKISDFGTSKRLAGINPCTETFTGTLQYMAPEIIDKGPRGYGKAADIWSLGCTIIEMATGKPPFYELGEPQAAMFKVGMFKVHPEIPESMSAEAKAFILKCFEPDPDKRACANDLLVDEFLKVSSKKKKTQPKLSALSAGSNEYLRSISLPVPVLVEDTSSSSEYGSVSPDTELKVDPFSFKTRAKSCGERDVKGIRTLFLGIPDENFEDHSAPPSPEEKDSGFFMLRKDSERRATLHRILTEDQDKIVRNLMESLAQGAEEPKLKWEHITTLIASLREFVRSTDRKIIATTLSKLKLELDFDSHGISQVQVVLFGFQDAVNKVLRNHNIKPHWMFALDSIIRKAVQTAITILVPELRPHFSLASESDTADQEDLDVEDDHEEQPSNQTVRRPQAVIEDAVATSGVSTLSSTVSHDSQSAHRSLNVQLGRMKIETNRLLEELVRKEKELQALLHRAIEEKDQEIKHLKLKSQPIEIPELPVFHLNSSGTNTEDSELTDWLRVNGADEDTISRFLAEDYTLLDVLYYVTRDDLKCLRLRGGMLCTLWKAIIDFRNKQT

`CCOc1cc(N2CCC(O)CC2)ccc1Nc1ncc2c(n1)N(C)c1ccccc1C(=O)N2C` showed an IC50 [1] greater than 50 µM, a pIC50 [2] of less than 4.30 and a pIC50 [3] of less than 4.30. It also gave a pIC50 [4] of less than 4.30, a pIC50 [5] of less than 4.30 and a pIC50 [6] of less than 4.30. The pIC50 [7] was less than 4.30, the inhibition [8] was 1.1% and the inhibition [9] was 16.2%. For the same compound, the inhibition [10] was 7.7%, the inhibition [11] was 6.2% and the inhibition [12] was 25.8%. The inhibition [13] was -7.7%, the inhibition [14] was 12.5% and the inhibition [15] was 7.8%. The inhibition [16] was 13.4%, the inhibition [17] was “inactive” and the AUC(0-inf) [18] was 1.9 µM·h.
